From PubChem BioAssay
This is a sample that favours compounds with a hit; in the whole collection about 2.6% have one here.
MC4R antag cAMP: blocks human MC4R cAMP signaling. P32245. MC4R-expressing cells, MTII-stimulated cAMP, LANCE TR-FRET. inhibition, % at 6.5 µM. 360,000 compounds, 0.48% hits. AID 540295;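 active = inhibition above its plate's cutoff, the mean of tested wells on that plate plus 3 SD, cut at about 29% in these data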
Target sequence (P32245 whole entry, looked up): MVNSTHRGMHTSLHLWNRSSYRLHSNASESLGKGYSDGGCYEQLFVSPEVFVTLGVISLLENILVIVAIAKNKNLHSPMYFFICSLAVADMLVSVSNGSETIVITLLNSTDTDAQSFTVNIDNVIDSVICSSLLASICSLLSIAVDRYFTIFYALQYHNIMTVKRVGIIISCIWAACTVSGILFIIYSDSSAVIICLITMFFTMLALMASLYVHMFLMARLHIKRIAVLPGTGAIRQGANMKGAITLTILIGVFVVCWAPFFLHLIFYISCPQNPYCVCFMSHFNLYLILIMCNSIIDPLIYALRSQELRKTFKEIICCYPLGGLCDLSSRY
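Assay system: U2OS-MC4R stable cell line; Also added: Melanotan II; Technique: Eu-cAMP/anti-cAMP TR-FRET, emission 671 nm; Times: 30-min compound, 1-h challenge, 1-h detection, room temperature.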
Exocytosis inh: lytic granule exocytosis inhibition | TALL-104 LAMP-1 surface exposure, flow cytometry; cells stimulated with thapsigargin and PMA | inhibition, % at 10 µM | 360,000 compounds, 0.66% hits | AID 651702;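 active = inhibition above about 55%, limit read from the data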
PGE2 EP2 inh: EP2 receptor (human) inhibition | P43116 | C6 glioma cells expressing human EP2, cAMP TR-FRET; cells stimulated with saturating PGE2 | inhibition, % at 25 µM | 260,000 compounds, 0.52% hits | AID 1422;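 active = percent inhibition above 40 after rounding to a whole number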;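 also: rat C6 glioma host cells with rolipram phosphodiesterase inhibitor present; the protocol text gives 20 µM as final concentration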
Target sequence (P43116 whole entry, looked up): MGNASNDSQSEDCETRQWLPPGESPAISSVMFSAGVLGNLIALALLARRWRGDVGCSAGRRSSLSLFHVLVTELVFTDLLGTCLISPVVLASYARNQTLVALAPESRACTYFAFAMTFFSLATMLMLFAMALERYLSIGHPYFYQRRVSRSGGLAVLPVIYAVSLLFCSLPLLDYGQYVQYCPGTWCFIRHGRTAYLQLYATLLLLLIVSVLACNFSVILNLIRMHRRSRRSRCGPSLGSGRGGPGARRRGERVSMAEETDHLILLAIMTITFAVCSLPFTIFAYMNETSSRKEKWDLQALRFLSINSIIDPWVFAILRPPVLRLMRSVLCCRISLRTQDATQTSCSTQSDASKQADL
EP2 modulator: modulates human prostaglandin E2 receptor EP2 signaling | 260,000 compounds, 0.83% hits | EP2-expressing cells, cAMP HTRF FRET, PGE2 co-stimulation | induction, % at 25 µM;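 active = compounds whose cAMP rise, as percent of the full-agonist control response, exceeds 60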;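 also: rat C6 glioma line stably carrying human EP2 under a CMV promoter; the protocol text gives 20 µM as final concentration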
T cell HTS: modulates CD8 T cell binding to vesicles; response (vesicle binding), % at 7 µM; 330,000 compounds, 0.068% hits; 2C CD8+ T cell-vesicle binding, flow cytometry; active compounds read low;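 active = response, share of CD8 T cells binding vesicles, and their 90th percentile fluorescence all below set limits, cut at about 80% in these data, passing the limit was not always enough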;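 also: values below 100% mean blocked vesicle binding to the CD8+ T cells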
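Benchmarks: naked versus QL9-loaded vesicles / Assay system: purified 2C TCR transgenic mouse naive CD8+ T cells / Technique: high-throughput flow cytometry with anti-B7-1 and anti-CD8 staining / Timing: Cell–vesicle co-incubation 1.5 h at 37 °C, staining 20 min on ice / Read-out: percent CD8+ FL2 mean versus row control / Probe or stimulus: QL9-loaded Drosophila micro-vesicles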
MC4R barr agon: activates human MC4R beta-arrestin recruitment; U2OS MC4R beta-arrestin complementation, luminescence; percent of melanotan II response, DMSO zero; P32245; activation, % at 8.9 µM; AID 540308; 360,000 compounds, 0.98% hits;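 active = activation above a per-plate cutoff, the mean activation of sample wells on that plate plus 3 SD, cut at about 8% in these data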
Large screens that a line does not name were inactive; ! = a repeat was not active.

OCCCCNCc1cc(Br)ccc1OCc1ccccc1F	T cell HTS 27
Cn1c(SCC(=O)NC2CCCCC2)nnc1C(F)(F)F	none (no result: PGE2 EP2 inh, EP2 modulator, T cell HTS)
COc1cccc(OC)c1-c1nn2c(-c3cc(-c4ccccc4)n[nH]3)nnc2s1	MC4R barr agon 36
CCOc1ccc(C2C=C(c3ccc(C)cc3)Nc3ncnn32)cc1 (configuration not stated)	T cell HTS 30 (no result: MC4R antag cAMP, Exocytosis inh, MC4R barr agon)
C[C@]12CC[C@@H]3c4ccc(OC(=O)c5ccccc5)cc4CC[C@H]3[C@@H]1CC[C@@H]2O	Exocytosis inh 60.3
CC(C)(C)C1CCc2sc(C(=O)NNC(=O)CCl)cc2C1 (configuration not stated)	MC4R barr agon 18.6 (no result: T cell HTS)
CCc1cc2ccccc2nc1SCC(=O)NCCc1ccc(OC)c(OC)c1	EP2 modulator 61 (no result: MC4R antag cAMP, Exocytosis inh, T cell HTS, MC4R barr agon)
N#C/C(=C(/O)c1ccc([N+](=O)[O-])cc1)c1nnc2n1CCCCC2	none
CCc1cc2ccccc2nc1SCC(=O)Nc1ccccc1C	EP2 modulator 80 (no result: MC4R antag cAMP, Exocytosis inh, T cell HTS, MC4R barr agon)
COCCSc1ccccc1C(=O)NCc1ccco1	none
CC12CCC3C(CCC4CC(O)CCC43C)C1CC(O)C2 (configuration not stated)	none (no result: PGE2 EP2 inh, EP2 modulator, T cell HTS)
COc1cccc2c(=S)c(CCC(C)=O)c(C)[nH]c12	EP2 modulator 63.1
CCOc1ccc(/C=C/C2=Cc3c(sc(NC(=O)CSc4n[nH]c(N)n4)c3C#N)C(C)(C)C2)cc1	Exocytosis inh 78
CCC(NC(C)C)C(O)c1ccc(O)c2[nH]c(=O)ccc12 (configuration not stated)	EP2 modulator 78.2
COc1cc(/C=C2/C(=O)c3cccc([N+](=O)[O-])c3C2=O)c(Br)cc1O	PGE2 EP2 inh 49.2
CCOc1ccc(NC(=NCc2ccc3c(c2)OCO3)SC2CC(=O)N(c3ccc(OCC)cc3)C2=O)cc1 (configuration not stated)	none
Cc1ccc(C)c(N2CCN(S(=O)(=O)c3ccc(-c4ccc(=O)[nH]n4)o3)CC2)c1	MC4R barr agon 11 (no result: PGE2 EP2 inh, EP2 modulator)
Cc1ccccc1-n1sc2cc(F)ccc2c1=O	Exocytosis inh 71
Cc1c2ccccc2c(C)c2c1ccc1ccccc12	none (no result: PGE2 EP2 inh, EP2 modulator)
CC1CCN(C(=O)c2ccc(NS(=O)(=O)c3cccs3)cc2)CC1	none (no result: PGE2 EP2 inh, EP2 modulator)
Cc1ccc(Nc2nc(CSc3nnc(-c4ccccc4)n3C)cs2)cc1	none
O=[N+]([O-])c1cc(C(F)(F)F)ccc1NC1CCN(Cc2ccccc2)CC1	EP2 modulator 61
N#C/C(=C\Nc1ccccc1O)c1nc2ccccc2o1	Exocytosis inh 86, PGE2 EP2 inh 54
COc1cc2c(c3oc(-c4ccccc4)cc(=O)c13)C=CC(C)(C)O2	PGE2 EP2 inh 49.5
CCSc1nc2ccccc2c(=O)n1C1CCOC(C)(C)C1 (configuration not stated)	EP2 modulator 61.1
CC(NC(=O)CCc1nnc(C2CCCCC2)o1)c1ccc(F)cc1 (configuration not stated)	none
CCCCCn1c(N2CCN(c3cccc(Cl)c3)CC2)nc2c1c(=O)[nH]c(=O)n2C	none
COc1ccc(-c2cc(C)no2)cc1S(=O)(=O)N1CCOc2ccc(C)cc21	none (no result: PGE2 EP2 inh, EP2 modulator)
Cc1cc2cc(CN(Cc3cccs3)S(=O)(=O)c3ccccc3)c(=O)[nH]c2cc1C	none (no result: MC4R antag cAMP, Exocytosis inh, T cell HTS, MC4R barr agon)
CCc1cccc(N(C(=O)c2csnn2)C(C(=O)NC(C)(C)C)c2cccs2)c1 (configuration not stated)	none (no result: MC4R antag cAMP, Exocytosis inh, T cell HTS, MC4R barr agon)
CC1=C(C(=O)OC2CCCCC2)C(c2ccccc2Br)NC(=O)N1 (configuration not stated)	MC4R barr agon 8.2 (no result: PGE2 EP2 inh, EP2 modulator)
Cc1ccc(C(C)C)c(OCC(=O)N/N=C/c2ccc(S(=O)(=O)O)o2)c1	none
N#CCC(=O)N/N=C/c1c(-c2ccccc2)n(-c2ccccc2)c2ccccc12	Exocytosis inh 94 (no result: PGE2 EP2 inh, EP2 modulator)
COc1ccc(/C=C/C(=O)NCc2cn(C)nc2C)cc1COc1ccc(Br)cc1	MC4R barr agon 9.1
O=C1N[C@@H](Cc2ccccc2)COC(=O)[C@H](Cc2ccc(F)cc2)CC/C=C/C[C@@H]1CC(=O)N(CCO)Cc1ccccc1	Exocytosis inh 58.0 (no result: PGE2 EP2 inh, EP2 modulator)
O=C(NC1CCCCC1)C(c1cccnc1)N(C(=O)CCl)c1cccc(Cl)c1 (configuration not stated)	MC4R barr agon 13.2
NC(=O)CSc1nc2ccccc2n1Cc1ccccc1F	none
COc1cc2ncc(C(=O)c3ccccc3)c(N3CCN(Cc4ccccc4)CC3)c2cc1OC	EP2 modulator 85.5
O=C(NCCCl)c1c(O)c2ccccc2[nH]c1=O	none (no result: MC4R antag cAMP, Exocytosis inh, T cell HTS, MC4R barr agon)
COc1ccc(N(CC(=O)N2CCCC2)S(=O)(=O)c2ccc(NC(C)=O)cc2)cc1	none (no result: PGE2 EP2 inh, EP2 modulator)
Nc1nc2c(s1)CCc1c-2cnn1-c1ccccc1	PGE2 EP2 inh 40
O=C1C=CC(=O)N1c1cccc(-c2ccccc2)c1	MC4R antag cAMP 48.2, PGE2 EP2 inh 113.7
COc1ccc2ccccc2c1/C=N/NC(=O)c1sc(N)c(C#N)c1C	MC4R barr agon 10.3
COC(=O)c1ccc(COC(=O)c2nn(C)c(=O)c3ccccc23)cc1	none
COc1ccccc1C(c1nnnn1C(C)(C)C)N1CCCc2ccccc21 (configuration not stated)	EP2 modulator 67.5!
CCc1c(C(=O)OCc2ccccc2)[nH]c(C)c1C	none
CCOC(=O)c1c(NC(=O)c2cccs2)sc2c1CC(C)(C)OC2	Exocytosis inh 67
COc1ccc(-c2cc3ccccc3oc2=O)cc1NC(=S)NC(=O)c1ccc2c(c1)OCCO2	MC4R barr agon 9.4
O=C1S/C(=C/c2ccc(N3CCOCC3)o2)C(=O)N1Cc1c(F)cccc1Cl	Exocytosis inh 106
Cc1nc(Nc2ccc(C(=O)O)cc2)nc(Nc2ccc(C(=O)O)cc2)c1[N+](=O)[O-]	none
CCOc1ccc(Nc2oc(-c3ccc(Cl)cc3)nc2C#N)cc1	MC4R barr agon 8.9
COc1cc2c(cc1OC)CN(S(=O)(=O)c1cccc(F)c1)CC2	none (no result: PGE2 EP2 inh, EP2 modulator)
O=C1c2cccnc2C(O)N1Cc1ccc(F)cc1 (configuration not stated)	none
O=Cc1ccc(-c2ccccc2C(=O)O)o1	none
Oc1ccc2ccccc2c1CN(Cc1c(O)ccc2ccccc12)C1CCCCC1	PGE2 EP2 inh 55 (no result: MC4R antag cAMP, Exocytosis inh, T cell HTS, MC4R barr agon)
O=C(Nc1ccc2nc([C@H]3C[C@H](O)[C@@H](CO)O3)[nH]c2c1)NC(c1ccccc1)c1ccccc1	none (no result: PGE2 EP2 inh, EP2 modulator, T cell HTS)
CCOC(=O)c1c(NC(=O)CCCl)sc2c1CC(C)(C)OC2	none (no result: MC4R antag cAMP, Exocytosis inh, T cell HTS, MC4R barr agon)
CN(C)CCCN(Cc1ccccc1)C(=S)Nc1cccc(C(F)(F)F)c1	none
Cc1ccc(S(=O)(=O)n2c(N)nc3ccccc32)cc1	none
CC1=NN(c2ccc([N+](=O)[O-])cc2)C(c2ccccc2)C1 (configuration not stated)	EP2 modulator 62
CCOC(=O)C(=O)NC1CCS(=O)(=O)C1 (configuration not stated)	none (no result: MC4R antag cAMP, Exocytosis inh, T cell HTS, MC4R barr agon)
CCC(=O)Nc1cc(-c2cc3ccccc3oc2=O)ccc1OC	none
CC(C)CN1C(=O)N(c2ccc(Cl)cc2)C(C)(O)CC1(C)C (configuration not stated)	none (no result: PGE2 EP2 inh, EP2 modulator)
Cc1ccccc1Nc1nc(N)nc(-c2oc3ccccc3c2C)n1	none
COC(=O)c1ccccc1NC(=O)c1ccc2c(c1)CC(C)O2 (configuration not stated)	none (no result: PGE2 EP2 inh, EP2 modulator)
